Assay [1] deals with T1, Adenosine A2 receptor (Rattus norvegicus, UniProt P29276+P30543). The assay can be described thus: Antagonism of N-ethylcarboxamido adenosine-stimulated adenylate cyclase associated with stimulation of Adenosine A2 receptor of rat PC12 membranes. In kind it is functional, cell membranes, Membrane. The note with it: pc-12.
Assay [2] deals with Adenosine A2 receptor (Rattus norvegicus) (UniProt P29276+P30543). The assay can be described thus: Inhibition of [3H]NECA binding to Adenosine A2 receptor in rat striatal membrane. Particulars: Striatum, concentration not given here. In kind it is cell membranes. Further details: concentration or dose not given beside the values. Put shortly:
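Rat striatal membranes with 4 nM [³H]NECA; 50 nM N⁶-cyclopentyladenosine present to block A1 sites. IC50 converted to Ki by Cheng-Prusoff using KD 8.5 nM for [³H]NECA at A2 receptors. Means ± SEM, n = 3. Where inhibition was incomplete, percent inhibition at the highest concentration tested is reported.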

In another assay the target is T2, Adenosine receptor A1 (Rattus norvegicus, UniProt P25099).
T2 sequence (P25099 whole entry): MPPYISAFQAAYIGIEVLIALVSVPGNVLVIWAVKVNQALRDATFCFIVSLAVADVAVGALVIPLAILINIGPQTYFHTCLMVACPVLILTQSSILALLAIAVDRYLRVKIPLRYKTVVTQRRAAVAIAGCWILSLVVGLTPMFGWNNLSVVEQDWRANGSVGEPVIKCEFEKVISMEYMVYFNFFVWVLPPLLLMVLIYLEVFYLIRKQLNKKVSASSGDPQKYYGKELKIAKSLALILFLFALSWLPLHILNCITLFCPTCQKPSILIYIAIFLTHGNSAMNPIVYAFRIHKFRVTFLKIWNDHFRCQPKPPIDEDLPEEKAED
Put plainly: Binding affinity for Adenosine A1 receptor from rat brain using [3H]-PIA as radioligand. The gist of the method:
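Rat cerebral cortex membranes incubated with 1 nM [³H]PIA at 37 °C. Means ± SEM, n = 3-5. Where inhibition was incomplete, percent inhibition at the highest concentration tested is reported.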

In assay [3] the target is T1, Adenosine A2 receptor. Put plainly: Binding affinity for Adenosine A2 receptor from rat striatum using [3H]NECA as radioligand. In kind it is protein assay.
In assay [4] the target is T3, Adenosine receptor A1 (Rattus norvegicus) (UniProt P25099).
T3 sequence (whole entry): T2 sequence (P25099 whole entry)
The assay can be described thus: Inhibition of [3H]PIA binding to Adenosine A1 receptor in rat cerebral cortical membrane. In kind it is cell membranes. Also noted: concentration or dose not given beside the values. The note with it: concentration not given here. Put shortly:
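Rat cerebral cortex membranes incubated with 1 nM [³H]PIA at 37 °C. […] Means ± SEM, n = 3-5. Where inhibition was incomplete, percent inhibition at the highest concentration tested is reported.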

Structures are written as SMILES.

In general, Ki refers to a measure of affinity in units of concentration, obtained from inhibition or displacement. The term inhibition denotes how much of the control response was suppressed. `CCCN1C(=O)CNC(=O)c2[nH]cnc21`: the Ki at Adenosine A2 receptor [1] is > 300 µM; on Adenosine receptor A1 it was 236 µM; on Adenosine A2 receptor [3], >> 250 uM. For the same molecule, in assay [2], the inhibition is 11%.
With `CC(C)CN1C(=O)CN(C)C(=O)c2c1ncn2Cc1ccccc1`, the Ki on Adenosine A2 receptor [1] was 116 µM; at Adenosine receptor A1, 11.3 µM; at Adenosine A2 receptor [3], 140 µM.
For the molecule `CN1CC(=O)N(C)c2nc[nH]c2C1=O`, at Adenosine receptor A1, the Ki is > 250 µM.
Same read-out and setting: as for `CCN1CC(=O)N(CC)c2nc[nH]c2C1=O`, the figure is > 250 µM.
As to `Cn1c(=O)c2c(ncn2Cc2ccccc2)n(C)c1=O`, the Ki at Adenosine A2 receptor [1] came to 5.6 µM; on Adenosine A2 receptor [3], 46 µM.
Consider `CN1CC(=O)N(C)c2[nH]cnc2C1=O`, for which the Ki on Adenosine A2 receptor [1] was > 300 µM; on Adenosine A2 receptor [3], >> 250 uM. For the same molecule, the inhibition in assay [2] worked out at 9%; in assay [4], 30%.
On to `CCCN1CC(=O)N(CCC)c2ncn(Cc3ccccc3)c2C1=O`, for which the results for the Ki at Adenosine A2 receptor [1], at Adenosine receptor A1 and at Adenosine A2 receptor [3] were 47 µM, 11 µM and 52 µM, respectively.
Take `CCCn1c(=O)c2c(ncn2Cc2ccccc2)n(CCC)c1=O`: the Ki at Adenosine A2 receptor [1] was 0.88 µM; on Adenosine A2 receptor [3], 3.8 µM.
As for `CC(C)Cn1c(=O)n(C)c(=O)c2nc[nH]c21` [ISOBUTYLMETHYLXANTHINE], the Ki was found to be 6.3 µM on Adenosine A2 receptor [1], 6.7 µM on Adenosine receptor A1 and 9.1 µM on Adenosine A2 receptor [3].
For `CN1C(=O)CNC(=O)c2c1ncn2C`, the values for the Ki on Adenosine A2 receptor [1], at Adenosine receptor A1 and on Adenosine A2 receptor [3] were > 300 µM, > 250 µM and >> 250 uM, respectively. The results for the inhibition in assay [2] and in assay [4] were 11% and 10%, respectively.
In the case of `CCCN1CC(=O)N(CCC)c2ncn(C)c2C1=O`, the Ki on Adenosine A2 receptor [1] is 170 µM; at Adenosine receptor A1, > 250 µM; at Adenosine A2 receptor [3], > 250 µM. The inhibition in assay [2] is 23%; in assay [4] it was 40%.
Take `Cn1cnc2c1c(=O)[nH]c(=O)n2C` [THEOBROMINE]: the Ki is 250 µM at Adenosine A2 receptor [1], 105 µM on Adenosine receptor A1 and > 250 µM at Adenosine A2 receptor [3]. The same molecule came in with an inhibition in assay [2] of 40%.
In the case of `CCN1CC(=O)N(CC)c2ncn(C)c2C1=O`, the Ki at Adenosine A2 receptor [1] was 260 µM; on Adenosine receptor A1, > 250 µM; at Adenosine A2 receptor [3] it was > 250 µM. For the same molecule, the inhibition in assay [2] was 17%; in assay [4], 40%.
Regarding `CN1CC(=O)N(C)c2ncn(Cc3ccccc3)c2C1=O`, the Ki was 120 µM on Adenosine A2 receptor [1], 30 µM on Adenosine receptor A1 and > 250 µM on Adenosine A2 receptor [3]. Also, the inhibition in assay [2] came out at 30%.
Turning to `CN1CC(=O)N(C)c2ncn(C)c2C1=O`, the Ki on Adenosine A2 receptor [1] is > 300 µM; on Adenosine receptor A1, > 250 µM; at Adenosine A2 receptor [3], >> 250 uM. Further, the figures for the inhibition in assay [2] and in assay [4] were 9% and 10%, respectively.
With `CC(C)Cn1c(=O)n(C)c(=O)c2c1ncn2Cc1ccccc1`, the Ki at Adenosine A2 receptor [1] came out at 7.5 µM; at Adenosine receptor A1, 6.9 µM; on Adenosine A2 receptor [3], 32 µM.
Regarding `CCN1CC(=O)N(CC)c2ncn(Cc3ccccc3)c2C1=O`, the Ki on Adenosine A2 receptor [1] turned out to be 76 µM; on Adenosine receptor A1 it was 16 µM; at Adenosine A2 receptor [3], 81 µM.
`CCN1CC(=O)N(CC)c2[nH]cnc2C1=O`: the Ki is > 300 µM at Adenosine A2 receptor [1] and > 250 µM on Adenosine A2 receptor [3]. The inhibition stood at 20% in assay [2] and 40% in assay [4].
For the molecule `CC(C)CN1C(=O)CN(C)C(=O)c2[nH]cnc21`, the values for the Ki on Adenosine A2 receptor [1], at Adenosine receptor A1 and on Adenosine A2 receptor [3] were > 300 µM, 104 µM and >> 250 uM, respectively. The inhibition in assay [2] came out at 15%.
As to `CCCN1C(=O)CNC(=O)c2c1ncn2Cc1ccccc1`, the Ki is 163 µM on Adenosine A2 receptor [1], 32 µM at Adenosine receptor A1 and 151 µM at Adenosine A2 receptor [3].

(Values after ChEMBL document CHEMBL1124986, “Imidazodiazepinediones: a new class of adenosine receptor antagonists” (J Med Chem, 1990).)
